In the library only some 1.3% were active in any assay of this set; here they are far more common.
INS-1E GSIS act: GLuc luminescence reporter in INS-1E cells, primary screen for activators of glucose-dependent secretion of insulin; INS-1E GLuc reporter insulin secretion, 2-3 h; activation, % at 16.6 µM; 370,000 compounds, 0.61% hits;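 active = lowest replicate activation of at least 40%, so every replicate reaches that level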;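 also: 0% = median of neutral control wells and 100% = median of IBMX positive control wells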
RAD54 branch: inhibitors of human RAD54 branch migration, primary screen, biochemical, fluorescence, single point | AID 602329, 2012 | inhibition, % at 10.4 µM | RAD54 Holliday junction branch migration, FAM/BHQ fluorescence | 360,000 compounds, 0.14% hits;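 active = mean normalized replicate activity at least 40 and at least half of replicates scoring 40 or more; inconclusive = only one of the two criteria met; inactive = mean below 40 and under half of replicates reaching 40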;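 also: 0% = median of neutral control wells and 100% = median of positive control wells; inhibitors cause a drop in the FAM fluorescence signal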
Target sequence (Q92698 whole entry, looked up): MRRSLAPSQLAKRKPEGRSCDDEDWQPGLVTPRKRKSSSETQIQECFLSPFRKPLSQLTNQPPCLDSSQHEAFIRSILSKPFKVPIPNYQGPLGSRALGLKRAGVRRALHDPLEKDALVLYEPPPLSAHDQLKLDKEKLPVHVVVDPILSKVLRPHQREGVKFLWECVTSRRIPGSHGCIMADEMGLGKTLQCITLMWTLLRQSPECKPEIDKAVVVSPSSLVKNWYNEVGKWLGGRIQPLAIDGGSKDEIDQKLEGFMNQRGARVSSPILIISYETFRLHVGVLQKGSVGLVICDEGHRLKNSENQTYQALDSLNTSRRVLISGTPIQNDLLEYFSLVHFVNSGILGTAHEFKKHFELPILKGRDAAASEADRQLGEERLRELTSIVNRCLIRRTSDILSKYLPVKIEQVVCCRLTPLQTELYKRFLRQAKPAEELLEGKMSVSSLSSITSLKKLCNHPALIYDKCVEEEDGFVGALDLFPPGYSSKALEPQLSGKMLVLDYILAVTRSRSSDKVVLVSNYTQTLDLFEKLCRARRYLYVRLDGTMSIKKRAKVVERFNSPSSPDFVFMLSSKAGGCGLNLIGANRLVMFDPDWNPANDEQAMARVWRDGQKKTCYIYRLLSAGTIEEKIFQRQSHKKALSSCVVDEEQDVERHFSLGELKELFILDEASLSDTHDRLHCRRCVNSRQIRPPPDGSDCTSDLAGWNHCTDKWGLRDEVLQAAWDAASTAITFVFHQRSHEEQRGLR
S100A4 inh HTS: inhibitors of S100A4-myosin IIA peptide binding, primary screen, biochemical, fluorescence polarization, TAMRA-MyoIIA peptide; Protein S100-A4 (Homo sapiens), P26447; inhibition, % at 10.7 µM; 360,000 compounds, 0.14% hits; AID 652163, 2013;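 active = mean inhibition of at least 70% across replicates, with every replicate also reaching that level; inconclusive = mean inhibition reaches 70% but some replicates fall short; inactive = mean inhibition below 70%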
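Test system – S100A4 monomer (human) · Compound – single-point compound testing · Schedule – 5 min incubation before reading · Probe or stimulus – TAMRA-labelled myosin IIA heavy-chain peptide probe, 5 nM · Benchmarks – neutral control DMSO, positive control TFP · Medium – Calcium-containing HEPES buffer, pH 7.2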
RAD52 anneal inh: RAD52 DNA annealing inhibitors, primary screen, biochemical, FRET, single point, set 2 | DNA repair protein RAD52 homolog (Homo sapiens), P43351 | recombinant RAD52 DNA annealing, FRET fluorescence | inhibition, % at 18.7 µM | 360,000 compounds, 0.46% hits;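 active = every replicate showing at least 50% inhibition; inconclusive = mean inhibition at least 50% but not in every replicate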
AF4-AF9 inh: inhibitors of AF4 peptide binding to AF9, primary screen, biochemical, AlphaScreen, biotin-AF4 peptide, FLAG-AF9, single point; Protein AF-9 (Homo sapiens), P42568; 350,000 compounds, 0.47% hits; inhibition, % at 10 µM;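 active = every replicate reaching a set inhibition limit, whatever the replicate mean, cut at about 25% in these data; inconclusive = mean inhibition reaches that limit but some replicates miss it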;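 also: 0% = plate neutral control median and 100% = total signal loss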
Numbers without * were called inactive; i = inactive; ? = inconclusive; · = not tested or not shown.

SMILES	INS-1E GSIS act	RAD54 branch	S100A4 inh HTS	RAD52 anneal inh	AF4-AF9 inh
COc1ccc(Cl)cc1C(Nc1cccnc1)c1ccc2cccnc2c1O (centres undefined)	-5.4	·	-4.3	-10.6	25.7*
C=CCn1c(SCC(=O)NCc2ccc3c(c2)OCO3)nc2scc(-c3ccc(F)cc3)c2c1=O	112.4*	7.6	·	·	·
COc1ccc(/C=N/N2CCN(c3ccccc3OC)CC2)cc1OC	17.6	0.2	·	·	·
CCOC(=O)Cn1c(=O)n(Cc2ccccc2)c(=O)c2cccnc21	178.8*	-0.5	-4.3	-3.6	0.4
CCCCCc1cc(=O)oc2c(C(CCN3CCCCC3)c3ccc4c(c3)OCO4)c(OC)cc(OC)c12 (centres undefined)	94.7	-7.0	-4.9	16.4	26.8*
O=C(c1ccc2c(c1)OCO2)N1CCc2ccccc2C1	81.2*	4.5	·	·	·
C[C@@H]1CN([C@@H](C)CO)S(=O)(=O)c2ccc(C#Cc3ccccc3)cc2O[C@H]1CN(C)C(=O)CN(C)C	12.1	4.2	7.5	34.3	10.2
C[C@@H]1CCCCO[C@H](CN(C)S(=O)(=O)c2cn(C)cn2)[C@@H](C)CN([C@@H](C)CO)C(=O)c2cc(NC(=O)c3ccccc3)ccc2O1	1.3	-8.0	1.7	0.5	-7.4
Nc1ccc(N(CCO)CCO)cc1	-1.9	·	29.2	-13.9	-3.3
CN(C)c1ccc(CC(=O)N2CCCCC2c2cc(C(=O)Nc3ccccc3Cl)no2)cc1 (centres undefined)	45.3*	-12.9	-2.3	-20.7	14.8
Cc1ccc(-c2nc3c(=O)n(-c4ccccc4)c4c(c(=O)n(C)c(=O)n4C)c3o2)cc1	2.7	5.5	-0.9	-2.2	-3.1
C#CCOCCOCCOCCNc1nc(N2CCN(C(=O)[C@H]([C@@H](C)CC)n3cc(CCCN=C(N)N)nn3)CC2)nc(N2CCN(C(=O)[C@H](Cc3ccc(O)cc3)n3cc(CCO)nn3)CC2)n1	4.0	-10.5	-4.2	8.2	30.9*
CN(N=Cc1ccc([N+](=O)[O-])cc1)c1ccccn1	-5.2	-31.4	83.5*	i	1.6
C[C@H]1CN(C)C(=O)Cc2ccccc2O[C@H]1CN(C)C	1.5	·	·	·	·
COc1cccc(C(=O)OCC(=O)N2CCc3ccccc32)c1OC	6.7	1.3	-3.9	-9.6	1.8
Cc1noc(C)c1NC(=O)N(C)C[C@H]1Oc2cc(C#CCC3CCCC3)ccc2S(=O)(=O)N([C@H](C)CO)C[C@@H]1C	-14.7	-4.4	5.7	16.4	4.2
COc1ccc2c3c(n(C)c2c1)[C@H](CO)N(C(=O)Nc1ccc(F)cc1)CC31CN(C)C1	-33.1	·	·	·	?
C[C@H](CO)N1C[C@H](C)[C@H](CN(C)CC2CC2)Oc2cc(/C=C/c3ccccc3)ccc2S1(=O)=O	-0.2	2.2	-23.5	26.7	25.7*
COc1ccccc1NC(=O)N1CCCCN2[C@@H](CO)[C@H](c3ccc(-c4ccccc4)cc3)[C@@H]2C1	·	0.4	-2.5	67.2*	7.1
O=C(c1ccc(F)cc1)N1CC[C@@H]2[C@H]1c1cc(C3=CCCCC3)ccc1N[C@@H]2CO	22.4	5.8	·	·	·
CCN(CC(=O)Nc1ccc(NC(C)=O)cc1)C(=O)/C=C/c1cn(-c2ccccc2)nc1-c1cccs1	3.3	7.1	-3.5	5.8	0.3
CN(C)CCn1c(=O)n(Cc2ccccc2)c(=O)c2c3c(sc21)CCCCC3	-14.0	1.1	-2.9	14.2	26.0*
COc1cccc(-c2ccc([C@H]3[C@@H](CO)N4CCCCN(CC5CCOCC5)C[C@@H]34)cc2)c1	·	-1.2	-2.9	56.2*	2.4
Nc1nc(Nc2ccccc2)nc2ccccc12	·	-1.4	·	·	·
C[C@@H]1CN([C@@H](C)CO)C(=O)Cc2cc(NC(=O)Nc3ccccc3)ccc2O[C@H]1CN(C)Cc1ccncc1	-19.7	10.7	11.1	8.3	2.3
SMILES	INS-1E GSIS act	RAD54 branch	S100A4 inh HTS	RAD52 anneal inh	AF4-AF9 inh
COc1cc2nc(N(CCCN(C)C)C(=O)c3ccc(S(=O)(=O)N(C)C4CCCCC4)cc3)sc2cc1OC	-36.3	23.4	0.9	45.2	9.8
CNC[C@@H]1Oc2c(NC(=O)C3CC3)cccc2C(=O)N([C@@H](C)CO)C[C@@H]1C	0.5	10.1	-0.1	-17.9	-3.9
CCOc1ccc(CCNC(=O)C2CCN(c3nnc(-n4cccc4)s3)CC2)cc1	·	-1.1	5.5	-11.5	4.1
CN(CCc1ccccc1)C(=O)c1ccc(NC(=O)Cc2ccc(NC(=O)C3CCN(C(=O)C4CCC4)CC3)cc2)cc1	1.5	-11.3	-2.2	-12.5	28.2*
c1cc(Nc2cccc3nccnc23)c2nccnc2c1	-12.0	-6.1	1.9	-440.8	25.7*
CCCNC(=O)NC[C@@H]1[C@H](c2ccc(C3=CCCCC3)cc2)[C@H](CO)N1C(C)=O	-1.8	0.6	-5.6	-40.4	6.9
Cc1cccc(S(=O)(=O)N[C@H]2CC[C@H](CCNC(=O)CCN3CCCCC3)O[C@@H]2CO)c1	-1.9	-3.6	-0.1	-13.3	-0.5
CN(C)C(=O)c1ccc(-c2ccc([C@@H]3[C@H](CO)N4C(=O)CN(C(=O)C5CCCC5)C[C@@H]34)cc2)cc1	11.0	·	8.6	4.7	-4.0
COc1ccc2nc3ccccc3nc2c1NC(=O)c1ccc(Br)cc1	-0.2	-6.2	3.8	-119.5	1.5
COc1cccc(OC)c1C(=O)OCC(=O)NCC(C)C	42.6*	·	-3.3	-3.4	-0.5
Cc1cc(C)cc(OCCCN2CCC(C(O)(c3ccccc3)c3ccccc3)CC2)c1	182.4*	·	-0.1	1.5	7.3
Cc1ccc(S(=O)(=O)N(C)C[C@@H]2OCCCC[C@H](C)Oc3ccc(NC(=O)NC4CCCCC4)cc3C(=O)N([C@@H](C)CO)C[C@H]2C)cc1	-10.5	-2.8	-1.1	0.8	25.9*
C[C@@H]1CN([C@@H](C)CO)C(=O)Cc2cc(N(C)C)ccc2O[C@H]1CN(C)Cc1ccncc1	5.3	6.6	3.3	7.8	-3.0

High-throughput results deposited in PubChem by Broad Institute.
